Results reported in ChEMBL document CHEMBL3272249, “Esters of N-tert-butylarterenol. Long-acting new bronchodilators with reduced cardiac effects” (J Med Chem, 1976).

Experiments:
Canis familiaris [1] = assay: Bronchodilator activity in dog assessed as degree of inhibition of carbachol or histamine-induced bronchoconstriction at 5 mg/kg, iv relative to control; format: functional; details: Canis lupus familiaris
Method in brief: (§1)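 Anesthetized dogs, trachea cannulated with a nonbreathing valve. Bronchoconstriction induced by iv carbachol (2–4 μg/kg) or histamine diphosphate (20–50 μg/kg) in separate animals, and airway pressure recorded by transducer. Drug stocks were made fresh in distilled water, diluted in saline and kept on ice. Read-out was percent inhibition of control constriction, averaged over at least three dogs per dose at the higher dose. Carbachol and histamine data were combined.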

Canis familiaris [2] = assay: Bronchodilator activity in dog assessed as time of inhibition of carbachol or histamine-induced bronchoconstriction at 5 mg/kg, iv relative to control; format: functional, Canis lupus familiaris
Method in brief: (§2)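 Anesthetized dogs with an airway cannula and a nonbreathing valve. Bronchoconstriction was induced by iv carbachol (2–4 μg/kg) or histamine diphosphate (20–50 μg/kg) and read as change in airway pressure by transducer. Each compound was tested against both agonists in different dogs, and the results were combined and averaged. Effect is % inhibition of control constriction, with at least three dogs per dose. Drugs were dissolved fresh in distilled water, diluted in saline and kept on ice.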

Canis familiaris [3] = assay: Bronchodilator activity in dog assessed as degree of inhibition of carbachol or histamine-induced bronchoconstriction at 200 to 400 mg/kg, id relative to control; format: functional, Canis lupus familiaris; details: dose mg/kg 200-400; route intraduodenal; method in brief: as §1
Canis familiaris [4] = assay: Cardiotoxicity in spontaneously respiring dog assessed as time of increase in heart rate at 4 to 8 mg/kg, iv relative to control; format: toxicity, organism-based, Canis lupus familiaris; design: dose 4-8 mg/kg, route intravenous; details: in vivo
Method in brief: (§3)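 Anesthetized, spontaneously respiring dogs. Heart rate was taken from a lead II EKG, and blood pressure from the right femoral artery by transducer. The increase in heart rate (beats/min) was scored on a graded scale with more than 4 dogs per dose, and its duration was recorded. Drugs were dissolved fresh in distilled water, diluted in physiological saline and kept on ice.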

Canis familiaris [5] = assay: Cardiotoxicity in spontaneously respiring dog assessed as time of increase in heart rate at 200 to 400 mg/kg, id relative to control; format: toxicity, organism-based, Canis lupus familiaris; design: dose 200-400 mg/kg, route intraduodenal; details: in vivo, other; method in brief: as §3
Canis familiaris [6] = assay: Cardiotoxicity in spontaneously respiring dog assessed as degree of increase in heart rate at 200 to 400 mg/kg, id relative to control; format: toxicity, organism-based, Canis lupus familiaris; design: dose 200-400 mg/kg, route intraduodenal; details: in vivo, other; method in brief: as §3
Canis familiaris [7] = assay: Bronchodilator activity in dog assessed as time of inhibition of carbachol or histamine-induced bronchoconstriction at 400 to 800 mg/kg, it relative to control; format: functional, Canis lupus familiaris; details: dose mg/kg 400-800; route endotracheal
Method in brief: (§4)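 Dog airway model: anesthetized, cannulated via a nonbreathing valve, with airway pressure changes recorded after iv carbachol (2–4 μg/kg) or histamine diphosphate (20–50 μg/kg) challenge, each agonist in different animals. Compounds were given iv, intraduodenally or intratracheally from fresh aqueous stocks diluted in saline. Duration (h) of inhibition of induced bronchoconstriction was followed, and the two agonist datasets were pooled.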

Canis familiaris [8] = assay: Bronchodilator activity in dog assessed as degree of inhibition of carbachol or histamine-induced bronchoconstriction at 400 to 800 mg/kg, it relative to control; format: functional, Canis lupus familiaris; details: dose mg/kg 400-800; route endotracheal; method in brief: as §1
Canis familiaris [9] = assay: Bronchodilator activity in dog assessed as time of inhibition of carbachol or histamine-induced bronchoconstriction at 200 to 400 mg/kg, id relative to control; format: functional, Canis lupus familiaris; details: dose mg/kg 200-400; route intraduodenal; method in brief: as §4
Canis familiaris [10] = assay: Bronchodilator activity in dog assessed as time of inhibition of carbachol or histamine-induced bronchoconstriction at 4 to 8 mg/kg, iv relative to control; format: functional, Canis lupus familiaris; details: dose mg/kg 4-8; method in brief: as §4
Canis familiaris [11] = assay: Cardiotoxicity in spontaneously respiring dog assessed as degree of increase in heart rate at 4 to 8 mg/kg, iv relative to control; format: toxicity, organism-based, Canis lupus familiaris; design: dose 4-8 mg/kg, route intravenous; details: in vivo; method in brief: as §3
Canis familiaris [12] = assay: Bronchodilator activity in dog assessed as degree of inhibition of carbachol or histamine-induced bronchoconstriction at 4 to 8 mg/kg, iv relative to control; format: functional, Canis lupus familiaris; details: dose mg/kg 4-8; method in brief: as §1
Canis familiaris [13] = assay: Bronchodilator activity in dog assessed as time of inhibition of carbachol or histamine-induced bronchoconstriction at 5 to 10 mg/kg, iv relative to control; format: functional, Canis lupus familiaris; details: dose mg/kg 5-10; method in brief: as §2
Canis familiaris [14] = assay: Bronchodilator activity in dog assessed as degree of inhibition of carbachol or histamine-induced bronchoconstriction at 5 to 10 mg/kg, iv relative to control; format: functional, Canis lupus familiaris; details: dose mg/kg 5-10; method in brief: as §1
Canis familiaris [15] = assay: Bronchodilator activity in dog assessed as time of inhibition of carbachol or histamine-induced bronchoconstriction at 300 to 1200 mg/kg, it relative to control; format: functional, Canis lupus familiaris; details: dose mg/kg 300-1200; route endotracheal; method in brief: as §4
Canis familiaris [16] = assay: Cardiotoxicity in spontaneously respiring dog assessed as degree of increase in heart rate at 100 to 200 mg/kg, iv relative to control; format: toxicity, organism-based, Canis lupus familiaris; design: dose 100-200 mg/kg, route intravenous; details: in vivo; method in brief: as §3
Canis familiaris [17] = assay: Bronchodilator activity in dog assessed as degree of inhibition of carbachol or histamine-induced bronchoconstriction at 300 to 1200 mg/kg, it relative to control; format: functional, Canis lupus familiaris; details: dose mg/kg 300-1200; route endotracheal; method in brief: as §1
Canis familiaris [18] = assay: Bronchodilator activity in dog assessed as time of inhibition of carbachol or histamine-induced bronchoconstriction at 100 to 200 mg/kg, iv relative to control; format: functional, Canis lupus familiaris; details: dose mg/kg 100-200; method in brief: as §4
Canis familiaris [19] = assay: Bronchodilator activity in dog assessed as degree of inhibition of carbachol or histamine-induced bronchoconstriction at 100 to 200 mg/kg, iv relative to control; format: functional, Canis lupus familiaris; details: dose mg/kg 100-200; method in brief: as §1
Canis familiaris [20] = assay: Bronchodilator activity in dog assessed as degree of inhibition of carbachol or histamine-induced bronchoconstriction at 25 to 100 mg/kg, iv relative to control; format: functional, Canis lupus familiaris; details: dose mg/kg 25-100; method in brief: as §1
Canis familiaris [21] = assay: Bronchodilator activity in dog assessed as time of inhibition of carbachol or histamine-induced bronchoconstriction at 25 to 100 mg/kg, iv relative to control; format: functional, Canis lupus familiaris; details: dose mg/kg 25-100; method in brief: as §4
Canis familiaris [22] = assay: Bronchodilator activity in dog assessed as time of inhibition of carbachol or histamine-induced bronchoconstriction at 520 to 1040 mg/kg, it relative to control; format: functional, Canis lupus familiaris; details: dose mg/kg 520-1040; route endotracheal; method in brief: as §2
Canis familiaris [23] = assay: Bronchodilator activity in dog assessed as degree of inhibition of carbachol or histamine-induced bronchoconstriction at 520 to 1040 mg/kg, it relative to control; format: functional, Canis lupus familiaris; details: dose mg/kg 520-1040; route endotracheal; method in brief: as §1
Canis familiaris [24] = assay: Bronchodilator activity in dog assessed as degree of inhibition of carbachol or histamine-induced bronchoconstriction at 25 to 50 mg/kg, iv relative to control; format: functional, Canis lupus familiaris; details: dose mg/kg 25-50; method in brief: as §1
Canis familiaris [25] = assay: Bronchodilator activity in dog assessed as time of inhibition of carbachol or histamine-induced bronchoconstriction at 25 to 50 mg/kg, iv relative to control; format: functional, Canis lupus familiaris; details: dose mg/kg 25-50; method in brief: as §4

Q: For `CC(C)C(=O)Oc1ccc([C@@H](O)CNC(C)(C)C)cc1OC(=O)C(C)C.Cl`, which inhibition in vivo at 5 mg/kg (Canis familiaris [1]) is on record?
A: 20%

Q: And the Time (Canis familiaris [2])?
A: <0.5 h

Q: Which “inhibition (INH)” value (Canis familiaris [3]) does the source give for `CC(C)CC(=O)Oc1ccc([C@@H](O)CNC(C)(C)C)cc1OC(=O)CC(C)C.Cl` here?
A: 45%

Q: And the Time (Canis familiaris [4])?
A: < 1 h

Q: What about the Time (Canis familiaris [5]) of the same molecule?
A: < 3 h

Q: What about the Activity (Canis familiaris [6]) of the same molecule?
A: 40 beats/min

Q: What about the Time (Canis familiaris [7]) of the same molecule?
A: <2 h

Q: And the “inhibition (INH)” value (Canis familiaris [8])?
A: >70%

Q: And the Time (Canis familiaris [9])?
A: 3 h

Q: And the Time (Canis familiaris [10])?
A: <2 h

Q: And the Activity (Canis familiaris [11])?
A: 20 beats/min

Q: And the “inhibition (INH)” value (Canis familiaris [12])?
A: >70%

Q: With `CCC(C)C(=O)Oc1ccc([C@@H](O)CNC(C)(C)C)cc1OC(=O)C(C)CC.Cl` (some centres not stated) as the molecule, how does the Time (Canis familiaris [13]) read?
A: <1 h

Q: And the “inhibition (INH)” value (Canis familiaris [14])?
A: 45%

Q: How did the Time (Canis familiaris [13]) turn out when `CCCC(C)(C)C(=O)Oc1ccc([C@@H](O)CNC(C)(C)C)cc1OC(=O)C(C)(C)CCC.CS(=O)(=O)O` was run?
A: <1 h

Q: And the “inhibition (INH)” value (Canis familiaris [14])?
A: 45%

Q: Which Time (Canis familiaris [15]) does the source give for `CS(=O)(=O)O.Cc1ccccc1C(=O)Oc1ccc([C@@H](O)CNC(C)(C)C)cc1OC(=O)c1ccccc1C` here?
A: <3 h

Q: What about the Activity (Canis familiaris [16]) of the same molecule?
A: 20%

Q: And the “inhibition (INH)” value (Canis familiaris [17])?
A: 20%

Q: And the Time (Canis familiaris [18])?
A: <4 h

Q: And the “inhibition (INH)” value (Canis familiaris [19])?
A: 20%

Q: How did the “inhibition (INH)” value (Canis familiaris [20]) turn out when `COc1ccc(CC(=O)Oc2ccc([C@@H](O)CNC(C)(C)C)cc2OC(=O)Cc2ccc(OC)cc2)cc1.Cl` was run?
A: >70%

Q: What about the Time (Canis familiaris [21]) of the same molecule?
A: 2 h

Q: For `CS(=O)(=O)O.Cc1ccc(C(=O)Oc2ccc([C@@H](O)CNC(C)(C)C)cc2OC(=O)c2ccccc2)cc1`, which Time (Canis familiaris [22]) is on record?
A: 2 h

Q: And the “inhibition (INH)” value (Canis familiaris [23])?
A: 45%

Q: What about the “inhibition (INH)” value (Canis familiaris [24]) of the same molecule?
A: >70%

Q: And the Time (Canis familiaris [25])?
A: 2 h
